Activity calls are given as the source filed them. The calls are words filed in the database; no cut-off is given here.
Legend:
[1] = Metabolic stability in rat liver microsome after 30 mins by LC/MS/MS analysis; assay type: ADME; conditions: liver microsomes, read-out: Stability
Outline: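 Compound incubated 30 min with rat liver microsomes; percent parent remaining by LC/MS/MS.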

[2] = target: Acyl-CoA 6-desaturase (Rattus norvegicus) (UniProt Q9Z122); experiment: Inhibition of delta6 desaturase in Sprague-Dawley rat liver microsome using cis,cis-9,12-octadecadienoic acid substrate at 10 uM
Chain of Acyl-CoA 6-desaturase (Rattus norvegicus) (Q9Z122 whole entry, looked up): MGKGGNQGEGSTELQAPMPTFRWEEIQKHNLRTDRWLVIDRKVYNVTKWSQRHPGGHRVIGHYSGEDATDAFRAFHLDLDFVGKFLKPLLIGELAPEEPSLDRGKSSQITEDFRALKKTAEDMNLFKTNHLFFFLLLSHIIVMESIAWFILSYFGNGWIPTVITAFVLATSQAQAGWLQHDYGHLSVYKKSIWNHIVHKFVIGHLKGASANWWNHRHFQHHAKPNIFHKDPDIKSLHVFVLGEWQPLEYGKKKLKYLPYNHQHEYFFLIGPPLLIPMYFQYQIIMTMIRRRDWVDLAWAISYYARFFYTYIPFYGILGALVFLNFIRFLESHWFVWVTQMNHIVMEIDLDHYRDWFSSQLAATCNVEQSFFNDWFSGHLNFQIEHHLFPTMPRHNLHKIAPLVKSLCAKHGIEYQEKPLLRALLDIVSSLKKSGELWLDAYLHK

[3] = Tmax in Lewis rat at 5 mg/kg, po; assay type: ADME, organism-based; set-up: dose 5 mg/kg, route oral; conditions: in vivo
Outline: (§1)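 Lewis rats, IV 3 mg/kg and PO 10 mg/kg unless otherwise stated (some at PO 5 mg/kg, IV 1 mg/kg, or IV 1/PO 2 mg/kg). At least two rats IV, three rats PO, averaged. Plasma t1/2 (h), AUC 0–∞ (μM·h), Vss (L/kg), clearance ((L/h)/kg), Cmax (μM), Tmax (h), oral bioavailability (%).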

[4] = Clearance in Lewis rat at 3 mg/kg, iv; assay type: ADME, organism-based; set-up: dose 3 mg/kg, route intravenous; conditions: in vivo; outline: as §1
Rattus norvegicus [5] = experiment: In vivo inhibition of SCD1 in Lewis rat liver microsome at 15 mg/kg, ip administered qd for 2 days; assay type: functional; conditions: 48 h, route intraperitoneal
Outline: (§2)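 Lewis rats fed high-carbohydrate diet for one week, fasted 4 h, then dosed orally (0.1–1 mg/kg in 0.2% Tween 20/1% CMC; n = 4), killed 4 h later; ip arm 15 mg/kg once daily for two days. Liver microsomes prepared, SCD1 activity measured by tritiated water release from [9,10-3H]stearoyl-CoA. Mean ± SD of at least four rats.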

Acyl-CoA desaturase 1 = target: T1, Acyl-CoA desaturase 1 (Mus musculus, UniProt P13516); experiment: Inhibition of SCD1 in ICR mouse liver microsome using [9,10 3H]- stearoyl-Coenzyme A substrate assessed as decreased production of tritiated water after 20 min by scintillation counting analysis
T1 sequence (P13516 whole entry): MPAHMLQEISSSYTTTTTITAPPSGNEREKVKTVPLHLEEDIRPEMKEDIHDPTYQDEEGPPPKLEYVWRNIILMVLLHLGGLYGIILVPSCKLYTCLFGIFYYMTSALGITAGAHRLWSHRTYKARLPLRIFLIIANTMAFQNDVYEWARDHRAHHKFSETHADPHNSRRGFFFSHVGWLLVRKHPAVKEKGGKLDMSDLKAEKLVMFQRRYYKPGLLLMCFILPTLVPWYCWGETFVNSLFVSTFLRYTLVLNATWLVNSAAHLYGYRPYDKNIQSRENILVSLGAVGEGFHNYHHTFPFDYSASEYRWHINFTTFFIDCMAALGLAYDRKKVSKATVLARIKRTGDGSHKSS

[6] = Cmax in Lewis rat at 5 mg/kg, po; assay type: ADME, organism-based; set-up: dose 5 mg/kg, route oral; conditions: in vivo; outline: as §1
[7] = Half life in Lewis rat at 3 mg/kg, iv; assay type: ADME, organism-based; set-up: dose 3 mg/kg, route intravenous; conditions: in vivo; outline: as §1
[8] = Oral bioavailability in Lewis rat at 5 mg/kg; assay type: ADME, organism-based; conditions: in vivo; outline: as §1
[9] = target: Acyl-CoA (8-3)-desaturase (Rattus norvegicus) (UniProt Q920R3); experiment: Inhibition of delta5 desaturase in Sprague-Dawley rat liver microsome at 10 uM; assay type: microsomes
Chain of Acyl-CoA (8-3)-desaturase (Rattus norvegicus) (Q920R3 whole entry, looked up): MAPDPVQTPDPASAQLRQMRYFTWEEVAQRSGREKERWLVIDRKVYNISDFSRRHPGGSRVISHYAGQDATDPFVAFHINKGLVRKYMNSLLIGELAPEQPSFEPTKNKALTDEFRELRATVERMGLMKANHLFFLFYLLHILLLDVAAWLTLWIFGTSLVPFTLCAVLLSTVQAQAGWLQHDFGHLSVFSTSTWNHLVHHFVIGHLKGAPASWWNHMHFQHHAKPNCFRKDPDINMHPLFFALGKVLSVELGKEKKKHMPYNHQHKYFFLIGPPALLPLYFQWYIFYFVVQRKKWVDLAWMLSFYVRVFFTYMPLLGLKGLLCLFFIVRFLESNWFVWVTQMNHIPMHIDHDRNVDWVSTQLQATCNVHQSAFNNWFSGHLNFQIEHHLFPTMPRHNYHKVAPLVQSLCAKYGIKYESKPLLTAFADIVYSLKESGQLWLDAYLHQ

[10] = Apparent permeability from apical to basolateral side in human Caco2 cells; assay type: ADME, cell-based; conditions: Caco-2
Outline: (§3)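 Caco-2 monolayers; apparent permeability a-to-b and b-to-a reported in 10⁻⁶ cm/s.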

[11] = Volume of distribution at steady state in Lewis rat at 3 mg/kg, iv; assay type: ADME, organism-based; set-up: dose 3 mg/kg, route intravenous; conditions: in vivo, read-out: Vdss; outline: as §1
[12] = Apparent permeability from basolateral to apical side in human Caco2 cells; assay type: ADME, cell-based; conditions: Caco-2; outline: as §3
[13] = Cmax in Lewis rat at 10 mg/kg, po; assay type: ADME, organism-based; set-up: dose 10 mg/kg, route oral; conditions: in vivo; outline: as §1
Rattus norvegicus [14] = experiment: Antiobesity activity in Zucker-Fatty rat assessed as reduction in combined visceral fat weight at 1 mg/kg, po bid administered for 15 weeks relative to vehicle-treated control; assay type: functional; set-up: scale not given: the % may be the effect or the level left
Outline: (§4)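 Male Zucker fa/fa rats, 20 weeks old, chow ad libitum, 24 per group. Dosed orally twice daily (10 a.m., 4 p.m.) at 1 mg/kg for 15 weeks, suspended in 1% CMC/0.1% Tween 20/10% propylene glycol/water; vehicle controls. Body weight taken daily, change from day 0 over 12 weeks. At end: epididymal, retroperitoneal and mesenteric fat pads weighed; DEXA of carcass BMC, lean and fat mass; fat % = FM/(BMC+LM+FM); n = 12, mean ± SEM.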

[15] = Tmax in Lewis rat at 10 mg/kg, po; assay type: ADME, organism-based; set-up: dose 10 mg/kg, route oral; conditions: in vivo; outline: as §1
Rattus norvegicus [16] = experiment: In vivo inhibition of SCD1 in po dosed Lewis rat liver microsome at 0.1 to 1 mg/kg after 4 hrs; assay type: functional, organism-based; outline: as §2
Rattus norvegicus [17] = experiment: In vivo inhibition of SCD1 in po dosed Lewis rat liver microsome after 4 hrs; assay type: functional; outline: as §2
Rattus norvegicus [18] = experiment: Antiobesity activity in Zucker-Fatty rat assessed as reduction in body fat percentage at 1 mg/kg, po bid administered for 15 weeks relative to vehicle-treated control; assay type: functional; set-up: scale not given: the % may be the effect or the level left; outline: as §4
Rattus norvegicus [19] = experiment: In vivo inhibition of SCD1 in Zucker-Fatty rat assessed as reduction of C16 plasma desaturation index at 1 mg/kg, po bid administered for 15 weeks; assay type: functional; conditions: 2520 h
Outline: (§5)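 Plasma from Zucker fatty rats after 15 weeks oral 1 mg/kg twice daily. Lipids extracted by modified Folch, classes separated by TLC, hydrolyzed, derivatized and analyzed by GC against an internal standard. Desaturation index is the […] ratio for C16 and C18; n = 12, mean ± SEM.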

[20] = Oral bioavailability in Lewis rat at 10 mg/kg; assay type: ADME, organism-based; conditions: in vivo; outline: as §1
Rattus norvegicus [21] = experiment: In vivo inhibition of SCD1 in Zucker-Fatty rat assessed as reduction of C18 plasma desaturation index at 1 mg/kg, po bid administered for 15 weeks; assay type: functional; conditions: 2520 h; outline: as §5
Rattus norvegicus [22] = experiment: Antiobesity activity in Zucker-Fatty rat assessed as reduction in total body weight at 1 mg/kg, po bid administered upto 12 weeks relative to vehicle-treated control; assay type: functional; set-up: scale not given: the % may be the effect or the level left; outline: as §4
Rattus norvegicus [23] = experiment: Antiobesity activity in Zucker-Fatty rat assessed as reduction in fat mass at 1 mg/kg, po bid administered for 15 weeks; assay type: functional; set-up: scale not given: the % may be the effect or the level left; outline: as §4
Rattus norvegicus [24] = experiment: Antiobesity activity in Zucker-Fatty rat assessed as reduction in lean mass at 1 mg/kg, po bid administered for 15 weeks; assay type: functional, organism-based; set-up: dose 1 mg/kg; outline: as §4
[25] = Volume of distribution at steady state in Lewis rat at 1 mg/kg, iv; assay type: ADME, organism-based; set-up: dose 1 mg/kg, route intravenous; conditions: in vivo, read-out: Vdss; outline: as §1
[26] = Clearance in Lewis rat at 1 mg/kg, iv; assay type: ADME, organism-based; set-up: dose 1 mg/kg, route intravenous; conditions: in vivo; outline: as §1
Rattus norvegicus [27] = experiment: Antiobesity activity in Zucker-Fatty rat assessed as reduction in bone mineral content at 1 mg/kg, po bid administered for 15 weeks; assay type: functional, organism-based; set-up: dose 1 mg/kg; outline: as §4
[28] = Half life in Lewis rat at 1 mg/kg, iv; assay type: ADME, organism-based; set-up: dose 1 mg/kg, route intravenous; conditions: in vivo; outline: as §1
CYP2C19 = CYP2C19 (Homo sapiens, UniProt P33261); experiment: Inhibition of CYP2C19 (unknown origin) at 10 uM; assay type: ADME
Chain of CYP2C19 (P33261 whole entry): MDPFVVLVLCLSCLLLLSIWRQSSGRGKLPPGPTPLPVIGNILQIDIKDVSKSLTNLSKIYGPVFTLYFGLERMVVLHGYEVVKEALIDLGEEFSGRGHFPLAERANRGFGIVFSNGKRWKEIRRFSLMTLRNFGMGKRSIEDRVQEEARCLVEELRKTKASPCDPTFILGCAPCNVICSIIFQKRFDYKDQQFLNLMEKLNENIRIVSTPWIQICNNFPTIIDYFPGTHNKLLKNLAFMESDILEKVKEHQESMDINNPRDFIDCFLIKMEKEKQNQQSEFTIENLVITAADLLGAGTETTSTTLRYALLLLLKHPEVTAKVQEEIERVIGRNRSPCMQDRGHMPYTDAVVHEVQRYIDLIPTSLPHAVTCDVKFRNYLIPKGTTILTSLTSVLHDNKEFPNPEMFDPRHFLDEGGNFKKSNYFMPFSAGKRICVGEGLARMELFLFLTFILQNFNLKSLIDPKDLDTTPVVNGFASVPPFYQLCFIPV

CYP2D6 = CYP2D6 (Homo sapiens, UniProt P10635); experiment: Inhibition of CYP2D6 (unknown origin) at 10 uM; assay type: ADME
Chain of CYP2D6 (P10635 whole entry): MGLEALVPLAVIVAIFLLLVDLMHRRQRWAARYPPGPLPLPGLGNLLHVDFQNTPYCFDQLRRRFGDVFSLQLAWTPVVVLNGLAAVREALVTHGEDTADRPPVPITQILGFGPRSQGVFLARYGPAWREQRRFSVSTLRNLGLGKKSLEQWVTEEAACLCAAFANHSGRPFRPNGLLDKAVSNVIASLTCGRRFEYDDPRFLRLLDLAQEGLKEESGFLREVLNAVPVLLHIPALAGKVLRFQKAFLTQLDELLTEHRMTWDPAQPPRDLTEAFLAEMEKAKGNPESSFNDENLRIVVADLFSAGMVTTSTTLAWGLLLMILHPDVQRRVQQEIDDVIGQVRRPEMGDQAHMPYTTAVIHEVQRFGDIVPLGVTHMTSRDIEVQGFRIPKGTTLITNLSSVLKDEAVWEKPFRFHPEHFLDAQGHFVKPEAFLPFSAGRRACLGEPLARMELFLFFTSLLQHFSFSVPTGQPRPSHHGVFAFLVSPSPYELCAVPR

CYP3A4 = CYP3A4 (Homo sapiens, UniProt P08684); experiment: Inhibition of CYP3A4 (unknown origin) at 10 uM; assay type: ADME
Chain of CYP3A4 (P08684 whole entry): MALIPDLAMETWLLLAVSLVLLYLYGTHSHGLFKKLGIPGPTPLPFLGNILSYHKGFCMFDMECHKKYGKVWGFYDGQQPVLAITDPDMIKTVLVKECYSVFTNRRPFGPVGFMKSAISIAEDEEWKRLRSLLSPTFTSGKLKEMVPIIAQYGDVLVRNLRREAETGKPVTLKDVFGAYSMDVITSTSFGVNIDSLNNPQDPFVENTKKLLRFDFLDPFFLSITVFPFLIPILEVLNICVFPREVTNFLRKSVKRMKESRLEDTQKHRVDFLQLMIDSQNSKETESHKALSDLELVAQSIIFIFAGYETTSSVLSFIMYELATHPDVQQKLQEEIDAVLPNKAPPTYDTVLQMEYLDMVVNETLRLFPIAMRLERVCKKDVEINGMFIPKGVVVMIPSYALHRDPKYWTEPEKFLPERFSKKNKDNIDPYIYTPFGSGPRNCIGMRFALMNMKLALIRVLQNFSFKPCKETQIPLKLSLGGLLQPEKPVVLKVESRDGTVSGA

CYP2C9 = CYP2C9 (Homo sapiens, UniProt P11712); experiment: Inhibition of CYP2C9 (unknown origin) at 10 uM; assay type: ADME
Chain of CYP2C9 (P11712 whole entry): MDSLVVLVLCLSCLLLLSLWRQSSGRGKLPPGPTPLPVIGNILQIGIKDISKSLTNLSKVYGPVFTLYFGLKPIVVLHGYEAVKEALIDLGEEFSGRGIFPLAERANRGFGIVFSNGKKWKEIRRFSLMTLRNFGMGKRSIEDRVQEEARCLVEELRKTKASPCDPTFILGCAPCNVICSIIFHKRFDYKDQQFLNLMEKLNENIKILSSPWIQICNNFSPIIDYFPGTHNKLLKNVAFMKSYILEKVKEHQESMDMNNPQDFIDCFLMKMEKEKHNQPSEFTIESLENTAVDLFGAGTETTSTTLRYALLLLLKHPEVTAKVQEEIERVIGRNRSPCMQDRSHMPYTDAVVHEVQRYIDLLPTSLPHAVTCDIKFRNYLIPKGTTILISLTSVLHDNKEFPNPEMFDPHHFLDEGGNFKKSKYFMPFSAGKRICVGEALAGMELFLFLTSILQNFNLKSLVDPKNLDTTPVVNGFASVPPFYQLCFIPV

[29] = Protein binding in plasma (unknown origin); assay type: ADME, cell-free; conditions: read-out: PPB (converted)

Compound | remaining at 0.5 h [1] [%] | inhibition [2] | clearance [4] [mL/min/kg] | inhibition in vivo at 15 mg/kg (Rattus norvegicus [5]) [%] | IC50 (Acyl-CoA desaturase 1) [µM] | half-life [7] [h] | inhibition [9] | Papp A→B [10] [×10⁻⁶ cm/s] | Vd [11] [L/kg] | Papp B→A [12] [×10⁻⁶ cm/s] | Cmax [13] [nM] | Tmax [15] [h] | bioavailability [20] [%] | other results
O=C(NCCC1CC1)c1ccc(N2CCN(C(=O)c3ccccc3C(F)(F)F)CC2)nn1 | 76 | inactive | 31.7 | > 60 | 0.025 | 1 | inactive | 24 | 2.2 | 22 | – | – | – | Tmax [3]: 1 h; Cmax [6]: 900 nM; bioavailability [8]: 46%
O=C(NCCC1CC1)c1ccc(N2CCN(C(=O)c3cc(F)ccc3C(F)(F)F)CC2)nn1 | 74 | inactive | – | > 60 | 0.014 | – | inactive | 30 | – | 30 | 900 | 3.3 | 49 | Activity (Rattus norvegicus [14]): 24%; inhibition (Rattus norvegicus [16]): Dose-dependent effect; ED50 (Rattus norvegicus [17]): 0.8 mg/kg; Activity (Rattus norvegicus [18]): 9%; inhibition in vivo at 1 mg/kg (Rattus norvegicus [19]): 73%; inhibition in vivo at 1 mg/kg (Rattus norvegicus [21]): 61%; Activity (Rattus norvegicus [22]): 36%; Activity (Rattus norvegicus [23]): 20%; Activity (Rattus norvegicus [24]): inactive; Vd [25]: 2.7 L/kg; clearance [26]: 21.7 mL/min/kg; Activity (Rattus norvegicus [27]): inactive; half-life [28]: 1.6 h
O=C(NCCC1CC1)c1ccc(N2CCN(C(=O)c3cc(Cl)ccc3C(F)(F)F)CC2)nn1 | 69 | inactive | 14.3 | > 60 | 0.012 | 1.8 | inactive | 32 | 1.6 | 30 | 500 | 2.3 | 30 | –
CC(C)CCNC(=O)c1ccc(N2CCN(C(=O)c3ccccc3C(F)(F)F)CC2)nn1 | 57 | – | – | 40 | 0.026 | – | – | 25 | – | – | – | – | – | inhibition at 10 µM (CYP2C19): < 50%; inhibition at 10 µM (CYP2D6): < 50%; inhibition at 10 µM (CYP3A4): < 50%; inhibition at 10 µM (CYP2C9): < 50%; fraction unbound [29]: 0.22

Reference: ChEMBL document CHEMBL2311383, “Discovery of piperazin-1-ylpyridazine-based potent and selective stearoyl-CoA desaturase-1 inhibitors for the treatment of obesity and metabolic syndrome” (J Med Chem, 2013)
